Compound activity from PubChem.
This is one part of a sample in which hits are shown more often than they occur.
HCT116 PTEN-null: suppresses growth of cells with PTEN deletion; HCT116 PTEN-null viability, CellTiter-Glo, 60 h; active compounds read low; viability, % at 10 µM; 1.2% of 140,000 active; AID 827;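 active = viability at or below a set limit, 4 SD under the median of all tested compounds, cut at about 3.7% in these data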;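 also: PTEN knockout HCT116 line with beta catenin targeted HCT116 as companion control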
HCT116 bCat-KO: beta-catenin-lacking colon tumor cell growth suppression. viability, % at 10 µM. HCT116 beta-catenin knockout viability, CellTiter-Glo, 60 h; active compounds read low. 1.5% of 140,000 active;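 active = viability at or under a set limit, the compound median less 4 SD, cut at about 6% in these data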
H69AR inhibit: blocks growth of human H69AR lung tumor cells; H69AR lung tumor viability, ATP luminescence, 72 h; active compounds read low; viability, % at 10 µM; 6% of 85,000 active;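 active = viability at or below 40%; inactive = viability above 40%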;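 also: multidrug resistant small cell line overexpressing MRP-1 efflux transporter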
Fibroblast inh: blocks proliferation of human lung fibroblasts; viability, % at 10 µM; LL 47 human lung fibroblast viability, ATP luminescence; active compounds read low; 1.1% of 85,000 active;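 active = viability at or below 50% in the single dose screen; inactive = viability above 50%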;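 also: compound exposure lasted 72 h before the ATP readout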
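Assay system: human lung fibroblast line LL 47, low passage. Input: 1,150 fibroblasts seeded per well. Times: overnight cell rest, 72 h compound treatment at 37 °C. Evaluation: % viability of median cell-only signal. Technique: luminescent ATP detection, CellTiter-Glo. Control set: cell-only wells, no compound.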
HUVEC inhibit: blocks proliferation of human endothelial cells | HUVEC proliferation, CellTiter-Glo luminescence, 72 h; active compounds read low | viability, % at 10 µM (by protocol) | 1.1% of 86,000 active;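 active = viability at or below 30%; inactive = viability above 30%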
Each line names hits and unclear results; the compound was inactive in the other large screens; ! = a repeat was not active.

CCc1ccc(NC(=O)CCc2nc3cccnc3n2Cc2ccc(OC)cc2)cc1	H69AR inhibit 18, Fibroblast inh 45
CCN(CC)C(=O)C(=O)c1cccn1-c1ccccc1C#N	none
CCOC(=O)C1=C(C)NC(=S)N(C(C)=O)C1c1ccc(Cl)cc1 (stereo unspecified)	HCT116 PTEN-null 0.9, HCT116 bCat-KO 1.1
Cc1ccc2[nH]cc(C(=O)CCl)c2c1	HCT116 PTEN-null 2.3, HCT116 bCat-KO 2.8 (no result: H69AR inhibit, Fibroblast inh, HUVEC inhibit)
CCOc1cccc(C(=O)Nc2ccc(N(CC)CC)cc2)c1	H69AR inhibit 20
CCc1c(C)nc2cc(-c3ccc(OC)c(OC)c3)nn2c1N1CCC(C)CC1	none
Nc1nc(CN2CCC(Cc3ccccc3)CC2)nc(Nc2ccccc2)n1	H69AR inhibit 30
CS(=O)(=O)c1nc(-c2ccc(Br)cc2)cc(-c2ccccc2)c1C#N	HCT116 PTEN-null 2.1, HCT116 bCat-KO 1.6, H69AR inhibit 1.2, Fibroblast inh 1.9, HUVEC inhibit 20
CC1CCCCC12NC(=O)N(CC(=O)Nc1ccc(N3CCOCC3)cc1)C2=O (stereo unspecified)	none (no result: H69AR inhibit, Fibroblast inh, HUVEC inhibit)
CCOC(=O)c1c(C)sc2c1N(C(=O)CCl)c1cc(Cl)ccc1S2	HCT116 PTEN-null 2.2, HCT116 bCat-KO 2.3, H69AR inhibit 0.7, Fibroblast inh 2.6, HUVEC inhibit 17
Cc1ccc(S/C=C\C(=O)c2ccccc2)cc1	H69AR inhibit 1.2, HUVEC inhibit 29
COc1ccc2c(=O)c(-c3ccc4c(c3)OCO4)coc2c1	none (no result: H69AR inhibit, Fibroblast inh, HUVEC inhibit)
CN(C)CCCN1c2ccccc2Sc2ccc(Cl)cc21	HCT116 PTEN-null 2.7!, HCT116 bCat-KO 1.8!, H69AR inhibit 20, Fibroblast inh 44
CCOC(=O)c1cc2sccc2n1CC(=O)N1c2ccccc2CC1C (stereo unspecified)	H69AR inhibit 4.7, HUVEC inhibit 12
Cc1cc(OCC(=O)NC(C)C)cc(C)c1Cl	none
COc1ccc(C2CC(c3c(O)cc(C)oc3=O)=NCCS2)c(OC)c1 (stereo unspecified)	H69AR inhibit 24.4, Fibroblast inh 47.9
COc1cc(CC(=O)NNC(=O)c2cc(C)oc2C)cc(OC)c1OC	none (no result: H69AR inhibit, Fibroblast inh, HUVEC inhibit)
CCOC(=O)Cc1csc(NC(=O)c2cccs2)n1	none
CC(=O)c1c(C)[nH]c(C(=O)N2CCN(c3cc(Cl)ccc3C)CC2)c1C	H69AR inhibit 17
CCOC(=O)c1sc(NC(=O)CSc2nnnn2-c2ccc(C)c(C)c2)nc1C	HUVEC inhibit 18
O=C(Nc1ccc(Cl)cn1)c1cc2ccccc2o1	none
COc1ccccc1-c1nnc(Sc2nc([N+](=O)[O-])nn2C)o1	HCT116 PTEN-null 2.4, HCT116 bCat-KO 2.1, H69AR inhibit 2.8
COC(=O)c1ccc(C)c(NS(=O)(=O)c2ccc3c(c2)OCCO3)c1	H69AR inhibit 30
O=C(CS(=O)c1ccc(C(F)(F)F)cc1[N+](=O)[O-])Oc1ccccc1 (stereo unspecified)	H69AR inhibit 3.1, Fibroblast inh 44, HUVEC inhibit 25
COc1cc2c(=O)n(Cc3ccco3)c(=O)n(CC(=O)c3ccc(Br)cc3)c2cc1OC	H69AR inhibit 17
Fc1ccc(Cn2c(-c3cscn3)nc3ccccc32)c(Cl)c1	none
C=CCOc1c(Cl)cc(C2NC(=O)NC(C)=C2C(=O)OC)cc1Cl (stereo unspecified)	H69AR inhibit 32
CCN(CC)c1nc(N)c2c(N)nc3c(c2c1C#N)CC(c1ccccc1)O3 (stereo unspecified)	none
COc1cc(CC(=O)N/N=C/c2ccc([N+](=O)[O-])cc2)c([N+](=O)[O-])cc1OC	none (no result: H69AR inhibit, Fibroblast inh, HUVEC inhibit)
Cc1cccc(NC(=O)CN2CCC(NC(=O)C3CCCCC3)CC2)c1C	none (no result: H69AR inhibit, Fibroblast inh, HUVEC inhibit)
CC(=O)Nc1ccc2nc(-c3ccc(Br)o3)[nH]c2c1	none (no result: H69AR inhibit, Fibroblast inh, HUVEC inhibit)
COc1ccc2c(c1)C1CC(C)(NC(=O)C1C(=O)c1ccccc1)O2 (stereo unspecified)	none
N#C/C(=C(\O)Cc1ccccc1)c1nc2ccccc2[nH]1	H69AR inhibit 15
COC(=O)c1ccccc1NC(=O)COC(C)=O	H69AR inhibit 6.0 (no result: Fibroblast inh)
CCCC1CCC(C(=O)Nn2c(C)nc3ccccc3c2=O)CC1 (stereo unspecified)	none
CC1=C(C(=O)Nc2ccccc2)C(c2ccc(C)o2)n2c(s/c(=C/c3ccccc3)c2=O)=N1 (stereo unspecified)	H69AR inhibit 23
O=C(COC(=O)c1cc(-c2cccs2)nn1-c1ccccc1)Nc1ccc(F)c([N+](=O)[O-])c1	none (no result: H69AR inhibit, Fibroblast inh, HUVEC inhibit)
Cc1ccc(NC(=O)c2cc(N3CCOCC3)nc3ccccc23)cc1	H69AR inhibit 33
CC(NC(=O)CSC(=S)N(C)C)C12CC3CC(CC(C3)C1)C2 (stereo unspecified)	none (no result: H69AR inhibit, Fibroblast inh, HUVEC inhibit)
